≈ marks a conversion by molar mass, not a printed value. Calls of active or inactive are those of the source. The rule behind the calls is not given here.
Biological target: T1, Stromal cell-derived factor 1 (Homo sapiens, UniProt P48061)
Test: Binding affinity to Texas Red-labelled CXCL12 (unknown origin) assessed as inhibition of CXCL12-Texas Red binding to EGFP-labeled human CXCR4 expressed in HEK293 cell membranes at 30 uM pre-incubated for 1 hr by FRET-based binding assay
Settings: not given
How it was run: (§1)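 HEK-293 cells stably expressing human EGFP-CXCR4, 10⁶ cells/ml in HEPES buffer pH 7.4 with 0.1% BSA, 21 °C. CXCL12-Texas Red (100 nM) was preincubated 1 h at room temperature with compound or DMSO, then added at t=150 s. FRET read as loss of EGFP emission at 510 nm (excitation 470 nm) up to equilibrium. Ki from dose-response curves.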

T1 sequence (P48061 whole entry): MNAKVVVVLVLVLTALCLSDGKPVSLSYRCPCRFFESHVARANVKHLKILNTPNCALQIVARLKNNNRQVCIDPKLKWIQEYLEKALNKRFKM

| SMILES | inhibition [%] |
| --- | --- |
| COc1cc(/C=C/C(=O)c2cccc(Cl)c2)ccc1O | 25 |

System: not listed separately
Test: Chemical stability in pH 7.4 PBS/Cdx buffer assessed as parent compound remaining at 10 uM incubated for 24 hrs by RP-HPLC method
Assay type: physicochemical
Settings: read-out: Stability
How it was run: (§2)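 Compound diluted from DMSO stock to 10 μM final (1% DMSO) in PBS pH 7.4, or in PBS with 10% w/w (2-hydroxypropyl)-β-cyclodextrin. Sampled at t0, 2, 4, 6 and 24 h and injected directly onto RP-HPLC. Percent remaining relative to t0 from peak area.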

| SMILES | remaining at 24 h, 10 µM [%] |
| --- | --- |
| COc1cc(C2CC(c3ccc(Cl)cc3)=NN2)ccc1O (centres undefined) | 98 |
| COc1cc(/C=C/C(=O)c2ccc(I)cc2)ccc1O | 100 |
| COc1cc(/C=C2\COc3cc(Cl)ccc3C2=O)ccc1O | 100 |
| Cl.NCCOc1cc(/C=C/C(=O)c2ccc(Cl)cc2)ccc1O | 100 |
| COc1cc(/C=C2\Oc3cc(Cl)ccc3C2=O)ccc1O | 100 |

System: Mus musculus
Test: Inhibition of macrophages infiltration in Balb/c mouse model of 8 day model of allergic eosinophilic airway inflammation at 300 nmol/kg dosed intranasally 2 hrs before ovalbumin challenge by hemocytometry
Assay type: functional, organism-based
Settings: not given

| SMILES | inhibition |
| --- | --- |
| COCOc1ccc(/C=C/C(=O)c2ccc(Cl)cc2O)cc1OC | inactive |
| COc1cc(C2CC(c3ccc(Cl)cc3)=NN2)ccc1O (centres undefined) | inactive |
| COc1cc(/C=C/C(=O)c2ccc(I)cc2)ccc1O | inactive |
| Cl.NCCOc1cc(/C=C/C(=O)c2ccc(Cl)cc2)ccc1O | inactive |
| Cl.NCCOCCOc1cc(/C=C2\Cc3cc(Cl)ccc3C2=O)ccc1O | inactive |

System: not listed separately
Test: Kinetic solubility in pH 7.4 HEPES-BSA buffer at 5 uM incubated for 24 hrs at 20 degC by HPLC method
Assay type: physicochemical
Settings: read-out: Kinetic_solubility
How it was run: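 Compound added from 10 mM DMSO stock to 5 μM in pH 7.4 HEPES-BSA buffer (1 g/L BSA), shaken 24 h at 20 °C. After centrifugation, supernatant concentration measured by HPLC against 5 and 10 μM standards.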

| SMILES | solubility kinetic at 24 h, 5 µM [µM] |
| --- | --- |
| COc1ccc(C(=O)/C=C/c2ccc(O)c(OC)c2)cc1 | > 5 |
| COc1cc(/C=C/C(=O)c2cccnc2)ccc1O | > 5 |
| COc1cc(C2CC(c3ccc(Cl)cc3)=NN2)ccc1O (centres undefined) | > 5 |
| COc1cc(/C=C/C(=O)c2ccc(Cl)cc2F)ccc1O | > 5 |
| CNc1nc(-c2ccc(Cl)cc2)cc(-c2ccc(O)c(OC)c2)n1 | > 5 |
| COc1cc(C2CC(c3ccc(Cl)cc3)=NN2C(C)=O)ccc1O (centres undefined) | > 5 |
| COc1cc(/C=C/C(=O)c2ccc(Cl)cc2)ccc1N | > 5 |
| COc1cc(/C=C/C(=O)c2ccc(C(C)C)cc2)ccc1O | 1.92 (≈ 0.569 µg/mL) |
| COc1cc(/C=C/C(=O)c2cccc(Cl)c2)ccc1O | > 5 |
| Cl.NCCOCCOc1cc(/C=C/C(=O)c2ccc(Cl)cc2)ccc1O | > 5 |
| COc1cc(/C=C/C(=O)c2ccncc2)ccc1O | > 5 |
| COc1cc(/C=C2\Cc3cc(Cl)ccc3C2=O)ccc1O | 0.88 (≈ 0.265 µg/mL) |
| O=C(/C=C/c1ccc(O)c(C(=O)O)c1)c1ccc(Cl)cc1 | > 5 |
| COc1cc(/C=C/C(=O)c2ccccc2Cl)ccc1O | > 5 |
| COc1cc(/C=C/C(=O)c2ccc(Br)cc2)ccc1O | > 5 |
| COc1cc(/C=C/C(=O)c2ccc(I)cc2)ccc1O | > 5 |
| O=C(/C=C/c1ccc2c(c1)OCCO2)c1ccc(Cl)cc1 | > 5 |
| COc1cc(C(=O)/C=C/c2ccc(Cl)cc2)ccc1O | > 5 |
| COc1cc(/C=C2\COc3cc(Cl)ccc3C2=O)ccc1O | > 5 |
| Cl.NCCOc1cc(/C=C/C(=O)c2ccc(Cl)cc2)ccc1O | > 5 |
| COc1cc(/C=C2\Oc3cc(Cl)ccc3C2=O)ccc1O | > 5 |
| Cl.NCCOCCOc1cc(/C=C2\Cc3cc(Cl)ccc3C2=O)ccc1O | > 5 |

Biological target: T1, Stromal cell-derived factor 1
Test: Binding affinity to Texas Red-labelled CXCL12 (unknown origin) assessed as inhibition of CXCL12-Texas Red binding to EGFP-labeled human CXCR4 expressed in HEK293 cell membranes pre-incubated for 1 hr by FRET-based binding assay
Settings: not given
How it was run: as §1

| SMILES | Ki [nM] |
| --- | --- |
| COc1ccc(C(=O)/C=C/c2ccc(O)c(OC)c2)cc1 | 1780 |
| COc1cc(/C=C/C(=O)c2cccnc2)ccc1O | > 10000 |
| COc1cc(C2CC(c3ccc(Cl)cc3)=NN2)ccc1O (centres undefined) | 107 |
| COc1cc(/C=C/C(=O)c2ccc(Cl)cc2F)ccc1O | 107 |
| CNc1nc(-c2ccc(Cl)cc2)cc(-c2ccc(O)c(OC)c2)n1 | > 10000 |
| COc1cc(C2CC(c3ccc(Cl)cc3)=NN2C(C)=O)ccc1O (centres undefined) | > 10000 |
| COc1cc(/C=C/C(=O)c2ccc(Cl)cc2)ccc1N | > 10000 |
| COc1cc(/C=C/C(=O)c2ccc(C(C)C)cc2)ccc1O | 25 |
| Cl.NCCOCCOc1cc(/C=C/C(=O)c2ccc(Cl)cc2)ccc1O | 1070 |
| COc1cc(/C=C/C(=O)c2ccncc2)ccc1O | > 10000 |
| COc1cc(/C=C2\Cc3cc(Cl)ccc3C2=O)ccc1O | 107 |
| O=C(/C=C/c1ccc(O)c(C(=O)O)c1)c1ccc(Cl)cc1 | > 10000 |
| COc1cc(/C=C/C(=O)c2ccccc2Cl)ccc1O | 107 |
| COc1cc(/C=C/C(=O)c2ccc(Br)cc2)ccc1O | 44 |
| COc1cc(/C=C/C(=O)c2ccc(I)cc2)ccc1O | 107 |
| O=C(/C=C/c1ccc2c(c1)OCCO2)c1ccc(Cl)cc1 | 1380 |
| COc1cc(C(=O)/C=C/c2ccc(Cl)cc2)ccc1O | > 10000 |
| COc1cc(/C=C2\COc3cc(Cl)ccc3C2=O)ccc1O | 357 |
| Cl.NCCOc1cc(/C=C/C(=O)c2ccc(Cl)cc2)ccc1O | 357 |
| COc1cc(/C=C2\Oc3cc(Cl)ccc3C2=O)ccc1O | 203 |
| Cl.NCCOCCOc1cc(/C=C2\Cc3cc(Cl)ccc3C2=O)ccc1O | 496 |

System: Mus musculus
Test: Inhibition of lymphocytes infiltration in Balb/c mouse model of 8 day model of allergic eosinophilic airway inflammation at 300 nmol/kg dosed intranasally 2 hrs before ovalbumin challenge by hemocytometry
Assay type: functional, organism-based
Settings: not given
How it was run: (§3)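 OVA/alum-sensitized Balb/c mice challenged intranasally with OVA on days 5–7. Compounds at 300 nmol/kg in 10% PBS/Cdx given intranasally 2 h before each challenge. BAL 24 h after the last challenge; eosinophils, neutrophils and lymphocytes counted by hemocytometer and differential cytospin; n=6/group.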

| SMILES | inhibition |
| --- | --- |
| COCOc1ccc(/C=C/C(=O)c2ccc(Cl)cc2O)cc1OC | inactive |
| COc1cc(C2CC(c3ccc(Cl)cc3)=NN2)ccc1O (centres undefined) | inactive |
| COc1cc(/C=C/C(=O)c2ccc(I)cc2)ccc1O | inactive |
| Cl.NCCOc1cc(/C=C/C(=O)c2ccc(Cl)cc2)ccc1O | inactive |
| Cl.NCCOCCOc1cc(/C=C2\Cc3cc(Cl)ccc3C2=O)ccc1O | inactive |

System: Mus musculus
Test: Inhibition of eosinophil infiltration in Balb/c mouse model of 8 day model of allergic eosinophilic airway inflammation at 300 nmol/kg dosed intranasally 2 hrs before ovalbumin challenge by hemocytometry
Assay type: functional
Settings: not given
How it was run: as §3

| SMILES | inhibition |
| --- | --- |
| COc1cc(/C=C2\COc3cc(Cl)ccc3C2=O)ccc1O | inactive |
| Cl.NCCOc1cc(/C=C/C(=O)c2ccc(Cl)cc2)ccc1O | inactive |
| COc1cc(/C=C2\Oc3cc(Cl)ccc3C2=O)ccc1O | inactive |

Same assay, conditions: inhaled or nasal

| SMILES | inhibition in vivo at 0.3 µmol/kg [%] |
| --- | --- |
| COc1cc(C2CC(c3ccc(Cl)cc3)=NN2)ccc1O (centres undefined) | 39 |
| COc1cc(/C=C/C(=O)c2ccc(I)cc2)ccc1O | 36 |

System: not listed separately
Test: Thermodynamic solubility in pH 7.4 PBS buffer incubated for 24 hrs at 22 degC by HPLC method
Assay type: physicochemical
Settings: read-out: Therm_solubility
How it was run: (§4)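 Powder dissolved to saturation in pH 7.4 PBS (100 mM sodium phosphate, 150 mM NaCl), or in PBS with 10% Cdx, and shaken 24 h. After centrifugation, supernatant quantified by HPLC against a per-compound calibration line prepared from the DMSO stock.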

| SMILES | solubility thermodynamic at 24 h [µM] |
| --- | --- |
| COc1cc(C2CC(c3ccc(Cl)cc3)=NN2)ccc1O (centres undefined) | 34.6 (≈ 10.5 µg/mL) |
| COc1cc(/C=C/C(=O)c2ccc(I)cc2)ccc1O | 1.2 (≈ 0.456 µg/mL) |
| COc1cc(/C=C2\COc3cc(Cl)ccc3C2=O)ccc1O | 0.5 (≈ 0.158 µg/mL) |
| Cl.NCCOc1cc(/C=C/C(=O)c2ccc(Cl)cc2)ccc1O | 4.2 |
| COc1cc(/C=C2\Oc3cc(Cl)ccc3C2=O)ccc1O | 1.9 (≈ 0.575 µg/mL) |

System: not listed separately
Test: Chemical stability in pH 7.4 PBS buffer assessed as parent compound remaining at 10 uM incubated for 24 hrs by RP-HPLC method
Assay type: physicochemical
Settings: read-out: Stability
How it was run: as §2

| SMILES | remaining at 24 h, 10 µM [%] |
| --- | --- |
| COc1cc(C2CC(c3ccc(Cl)cc3)=NN2)ccc1O (centres undefined) | 78 |
| COc1cc(/C=C/C(=O)c2ccc(I)cc2)ccc1O | 100 |
| COc1cc(/C=C2\COc3cc(Cl)ccc3C2=O)ccc1O | 100 |
| Cl.NCCOc1cc(/C=C/C(=O)c2ccc(Cl)cc2)ccc1O | 100 |
| COc1cc(/C=C2\Oc3cc(Cl)ccc3C2=O)ccc1O | 100 |

System: not listed separately
Test: Thermodynamic solubility in pH 7.4 PBS/Cdx buffer incubated for 24 hrs at 22 degC by HPLC method
Assay type: physicochemical
Settings: read-out: Therm_solubility
How it was run: as §4

| SMILES | solubility thermodynamic at 24 h [µM] |
| --- | --- |
| COc1cc(C2CC(c3ccc(Cl)cc3)=NN2)ccc1O (centres undefined) | > 3000 |
| COc1cc(/C=C/C(=O)c2ccc(I)cc2)ccc1O | 319 (≈ 121 µg/mL) |
| COc1cc(/C=C2\COc3cc(Cl)ccc3C2=O)ccc1O | 933 (≈ 296 µg/mL) |
| Cl.NCCOc1cc(/C=C/C(=O)c2ccc(Cl)cc2)ccc1O | > 5000 |
| COc1cc(/C=C2\Oc3cc(Cl)ccc3C2=O)ccc1O | 330 (≈ 99.9 µg/mL) |
